# Measured values from different studies.
# CDK4 with cyclin D1: Cyclin-dependent kinase 4, with cyclin D1 (CDK4, Homo sapiens, UniProt P11802)
# CDK4 with cyclin D3: Cyclin-dependent kinase 4, with cyclin D3 (CDK4, Homo sapiens, UniProt P11802)
# CDK4: Cyclin-dependent kinase 4 (CDK4, Homo sapiens, UniProt P11802)
SMILES,target,assay,setting,measurement,result
CO[C@@H]1[C@H](N(C)C(=O)c2ccccc2)C[C@H]2O[C@]1(C)n1c3ccccc3c3c4c(c5c6ccccc6n2c5c31)C(=O)NC4,CDK4 with cyclin D1,"enzyme activity, inhibitor",1 µM,inhibition,4%
CN1CCN(C(=O)c2ccc(NC(=O)Nc3ccc(N(C)c4ccnc(Nc5ccc(CS(C)(=O)=O)cc5)n4)cc3)cc2)CC1,CDK4 with cyclin D3,binding,1 µM,remaining binding,89%
C1=C/COCc2cc(ccc2OCCN2CCCC2)Nc2nccc(n2)-c2cccc(c2)COC/1,CDK4 with cyclin D3,binding,0.1 µM,remaining binding,25%
CC#CC(=O)N1CCC[C@H]1c1nc(-c2ccc(C(=O)Nc3ccccn3)cc2)c2c(N)nccn12,CDK4,"enzyme activity, inhibitor",1 µM,inhibition,0%
C[C@]1(O)CCCN(c2nc(Nc3ccc(S(=O)(=O)N[C@H]4CC[C@H](CN5CCN(c6ccc(C7CCC(=O)NC7=O)cc6F)CC5)CC4)cc3F)ncc2C(F)(F)F)C1 (stereo partly drawn),CDK4 with cyclin D1,"binding, competition with immobilised ligand",1 µM,remaining binding,97%
C=CC(=O)N1CCC([C@@H]2CCNc3c(C(N)=O)c(-c4ccc(Oc5ccccc5)cc4)nn32)CC1,CDK4 with cyclin D1,"enzyme activity, inhibitor",1 µM,inhibition,0%
Cc1ccc(NC(=O)c2ccnc(C(F)(F)F)c2)cc1-c1cc(OCCO)nc(N2CCOCC2)c1,CDK4 with cyclin D3,binding,1 µM,remaining binding,100%
C[C@]1(O)CCCN(c2nc(Nc3ccc(S(=O)(=O)N[C@H]4CC[C@H](CN5CCN(c6ccc(C7CCC(=O)NC7=O)cc6F)CC5)CC4)cc3Cl)ncc2C(F)(F)F)C1 (stereo partly drawn),CDK4,"binding, competition with immobilised ligand",1 µM,remaining binding,93%
COc1ccc2[nH]c3c4[nH]c5ccc(OC)cc5c4c4c(c3c2c1)C(=O)NC4=O,CDK4 with cyclin D3,binding,1 µM,remaining binding,74%
Cc1cc(O)c(-c2ccc([C@@H](C)CN(C)C)cc2)c2c1[nH]c(=O)c1sccc12,CDK4,"enzyme activity, inhibitor",0.1 µM,inhibition,4.95%
CNS(=O)(=O)c1ccc(Nc2ncc(C(F)(F)F)c(N3CCC[C@](C)(O)C3)n2)c(C)c1,CDK4,"binding, competition with immobilised ligand",1 µM,remaining binding,71%
CCCCC(=O)Nc1ccc(-c2ccc3ncn(CCC)c(=O)c3c2)cn1,CDK4,"binding, competition with immobilised ligand",0.5 µM,remaining binding,100%
